Source: ChEMBL document CHEMBL5038590, “Discovery of G Protein-Biased Ligands against 5-HT7R” (J Med Chem, 2021)

Assays:
[1] = biological target: T1, 5-hydroxytryptamine receptor 2C (Homo sapiens, UniProt P28335); assay: Binding affinity to 5-HT2CR (unknown origin)
T1 sequence (P28335 whole entry): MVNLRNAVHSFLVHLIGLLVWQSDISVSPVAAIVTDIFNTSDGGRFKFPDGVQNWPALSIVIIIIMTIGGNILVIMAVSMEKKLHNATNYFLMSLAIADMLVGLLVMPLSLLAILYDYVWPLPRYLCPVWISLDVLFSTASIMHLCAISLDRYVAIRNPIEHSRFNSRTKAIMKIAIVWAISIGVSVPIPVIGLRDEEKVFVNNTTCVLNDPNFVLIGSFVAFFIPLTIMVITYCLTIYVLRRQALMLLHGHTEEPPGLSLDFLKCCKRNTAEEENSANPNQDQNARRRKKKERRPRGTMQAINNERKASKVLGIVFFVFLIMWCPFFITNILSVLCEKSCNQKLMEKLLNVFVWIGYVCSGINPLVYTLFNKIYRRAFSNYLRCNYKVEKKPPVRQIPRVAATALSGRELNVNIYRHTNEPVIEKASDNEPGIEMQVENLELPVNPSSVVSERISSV
How it was run: (§1)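 Run by the NIMH Psychoactive Drug Screening Program as competition radioligand binding on crude membranes of cells expressing the recombinant receptor. Eleven dilutions (0.05 nM–50 μM, prepared at 5× assay concentration) were made in 50 mM Tris-HCl, 10 mM MgCl₂, 1 mM EDTA, pH 7.4. Incubation was 1.5 h at rt in the dark, followed by GF/B filtration (0.3% PEI) and scintillation counting. IC₅₀ was converted to Ki; at least triplicate.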

Mus musculus [2] = assay: Effect on wild type mouse assessed as time taken for duration of self grooming at 5 mg/kg, ip pretreated for 10 mins in presence of SB269970 followed by compound addition and measured after 30 mins under 40 lux lighting (reference value: 43.7 +/- 10.8 sec); format: functional; conditions: 0.5 h
[3] = biological target: 5-hydroxytryptamine receptor 2A (Homo sapiens, UniProt P28223); assay: Binding affinity to 5-HT2AR (unknown origin); how it was run: as §1
[4] = Volume of distribution in steady state in ICR mouse plasma at 1 mg/kg, iv measured upto 8 hrs by LC-MS/MS analysis; format: ADME, organism-based; conditions: read-out: Vdss
How it was run: (§2)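 Male ICR mice, 7–8 weeks, 30 ± 5 g; single dose 1 mg/kg iv or 10 mg/kg ip (n = 4 each). Carotid artery blood at 0, 0.08 (iv only), 0.25, 0.5, 1, 2, 4, 6, 8 h. Plasma precipitated with acetonitrile containing internal standard, quantified by LC–MS/MS. Parameters by non-compartmental analysis; AUClast by trapezoidal rule; values mean ± SD.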

Mus musculus [5] = assay: Effect on wild type mouse assessed as time taken for duration of self grooming at 5 mg/kg, ip after 30 mins under 40 lux lighting (reference value: 43.7 +/- 10.8 sec); format: functional; conditions: 0.5 h
[6] = biological target: 5-hydroxytryptamine receptor 7 (Homo sapiens, UniProt P34969)
[7] = biological target: 5-hydroxytryptamine receptor 6 (Homo sapiens, UniProt P50406); assay: Binding affinity to 5-HT6R (unknown origin); how it was run: as §1
[8] = biological target: 5-hydroxytryptamine receptor 1B (Homo sapiens, UniProt P28222); assay: Binding affinity to 5-HT1BR (unknown origin); how it was run: as §1
[9] = Tmax in ICR mouse plasma at 10 mg/kg, ip measured upto 8 hrs by LC-MS/MS analysis; format: ADME, organism-based; how it was run: as §2
Mus musculus [10] = assay: Effect on shank3-/- mouse model of autism spectrum disorder assessed as time taken for duration of self grooming at 5 mg/kg, ip after 30 mins under 40 lux lighting (reference value: 224 +/- 47.4 sec); format: functional; conditions: 0.5 h
[11] = biological target: 5-hydroxytryptamine receptor 1E (Homo sapiens, UniProt P28566); assay: Binding affinity to 5-HT1ER (unknown origin); how it was run: as §1
[12] = biological target: 5-hydroxytryptamine receptor 2B (Homo sapiens, UniProt P41595); assay: Binding affinity to 5-HT2BR (unknown origin); how it was run: as §1
Mus musculus [13] = assay: Effect on shank3-/- mouse model of autism spectrum disorder assessed as time taken for duration of self grooming at 5 mg/kg, ip pretreated for 10 mins in presence of SB269970 followed by compound addition and measured after 30 mins under 40 lux lighting (reference value: 224 +/- 47.4 sec); format: functional; conditions: 0.5 h
[14] = Cmax in ICR mouse plasma at 10 mg/kg, ip measured upto 8 hrs by LC-MS/MS analysis; format: ADME, organism-based; design: route intraperitoneal, dose 10 mg/kg, time <=8; how it was run: as §2
[15] = MRTinfinity in ICR mouse plasma at 10 mg/kg, ip measured upto 8 hrs by LC-MS/MS analysis; format: ADME, organism-based; how it was run: as §2
[16] = Half life in ICR mouse plasma at 1 mg/kg, iv measured upto 8 hrs by LC-MS/MS; format: ADME, organism-based; how it was run: as §2
[17] = biological target: T2, 5-hydroxytryptamine receptor 1A (Homo sapiens, UniProt P08908); assay: Binding affinity to 5-HT1AR (unknown origin); how it was run: as §1
T2 sequence (P08908 whole entry): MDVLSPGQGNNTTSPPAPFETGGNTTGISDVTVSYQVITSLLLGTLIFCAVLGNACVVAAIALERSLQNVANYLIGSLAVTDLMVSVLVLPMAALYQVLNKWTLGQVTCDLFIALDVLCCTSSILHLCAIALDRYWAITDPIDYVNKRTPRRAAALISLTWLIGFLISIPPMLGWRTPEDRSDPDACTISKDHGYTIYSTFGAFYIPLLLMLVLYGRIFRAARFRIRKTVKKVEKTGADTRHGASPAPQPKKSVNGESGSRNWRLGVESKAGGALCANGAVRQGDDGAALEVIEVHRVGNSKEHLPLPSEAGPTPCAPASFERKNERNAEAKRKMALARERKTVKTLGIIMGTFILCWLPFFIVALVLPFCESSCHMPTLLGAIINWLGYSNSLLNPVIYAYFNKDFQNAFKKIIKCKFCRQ

CYP2C9 = CYP2C9 (Homo sapiens, UniProt P11712); assay: Inhibition of CYP2C9 in human liver microsomes assessed as remaining activity at 10 uM using diclofenac as substrate preincubated for 5 mins followed by addition of NADPH generating system and incubated for 15 mins by LC/MS relative to control; format: ADME; conditions: probe diclofenac, time 20 min, read-out: Activity
How it was run: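 Human liver microsomes (0.25 mg/mL) in 0.1 M phosphate pH 7.4 with a five-substrate cocktail: phenacetin 50 μM, diclofenac 10 μM, S-mephenytoin 100 μM, dextromethorphan 5 μM, midazolam 2.5 μM. Compound at 0 (control) or 10 μM. Preincubated 5 min at 37 °C, NADPH-generating system added, 15 min at 37 °C. Stopped with acetonitrile plus internal standard; substrate metabolites measured by LC/MS.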

CYP2C9, sequence (P11712 whole entry): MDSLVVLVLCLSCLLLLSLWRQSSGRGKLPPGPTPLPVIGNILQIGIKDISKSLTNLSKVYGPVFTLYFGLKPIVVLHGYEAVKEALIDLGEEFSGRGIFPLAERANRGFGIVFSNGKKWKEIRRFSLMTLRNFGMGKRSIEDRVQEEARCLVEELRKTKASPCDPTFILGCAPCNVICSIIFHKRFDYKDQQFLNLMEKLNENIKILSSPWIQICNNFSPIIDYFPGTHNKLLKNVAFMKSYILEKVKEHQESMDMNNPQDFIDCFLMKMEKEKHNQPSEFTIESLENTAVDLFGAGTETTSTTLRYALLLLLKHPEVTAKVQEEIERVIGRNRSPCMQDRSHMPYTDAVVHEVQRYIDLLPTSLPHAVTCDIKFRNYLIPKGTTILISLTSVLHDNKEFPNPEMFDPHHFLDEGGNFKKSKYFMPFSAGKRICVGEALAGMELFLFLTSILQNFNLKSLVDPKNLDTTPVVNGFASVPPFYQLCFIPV
5-hydroxytryptamine receptor 1B, sequence (P28222 whole entry): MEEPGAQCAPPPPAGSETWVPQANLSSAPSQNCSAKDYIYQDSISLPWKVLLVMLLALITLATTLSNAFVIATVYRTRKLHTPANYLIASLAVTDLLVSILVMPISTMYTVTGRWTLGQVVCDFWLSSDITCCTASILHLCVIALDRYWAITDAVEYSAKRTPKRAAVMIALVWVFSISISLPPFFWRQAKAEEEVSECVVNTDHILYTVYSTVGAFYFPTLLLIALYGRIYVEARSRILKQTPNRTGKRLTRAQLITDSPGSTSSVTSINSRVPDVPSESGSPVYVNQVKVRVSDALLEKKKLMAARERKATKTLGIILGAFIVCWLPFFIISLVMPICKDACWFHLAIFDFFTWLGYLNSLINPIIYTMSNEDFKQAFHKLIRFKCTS
5-hydroxytryptamine receptor 6, sequence (P50406 whole entry): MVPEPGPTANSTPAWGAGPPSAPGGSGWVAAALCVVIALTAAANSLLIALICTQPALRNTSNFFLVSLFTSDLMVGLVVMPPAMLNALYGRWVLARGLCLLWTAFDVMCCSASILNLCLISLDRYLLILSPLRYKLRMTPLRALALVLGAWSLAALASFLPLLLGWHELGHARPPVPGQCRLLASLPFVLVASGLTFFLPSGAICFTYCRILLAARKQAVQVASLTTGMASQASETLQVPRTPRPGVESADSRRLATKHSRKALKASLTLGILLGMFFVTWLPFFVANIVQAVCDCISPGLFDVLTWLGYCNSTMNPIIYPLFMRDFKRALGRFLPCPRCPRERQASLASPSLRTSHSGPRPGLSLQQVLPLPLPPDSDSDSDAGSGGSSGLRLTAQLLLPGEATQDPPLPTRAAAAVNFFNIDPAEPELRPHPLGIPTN
5-hydroxytryptamine receptor 1E, sequence (P28566 whole entry): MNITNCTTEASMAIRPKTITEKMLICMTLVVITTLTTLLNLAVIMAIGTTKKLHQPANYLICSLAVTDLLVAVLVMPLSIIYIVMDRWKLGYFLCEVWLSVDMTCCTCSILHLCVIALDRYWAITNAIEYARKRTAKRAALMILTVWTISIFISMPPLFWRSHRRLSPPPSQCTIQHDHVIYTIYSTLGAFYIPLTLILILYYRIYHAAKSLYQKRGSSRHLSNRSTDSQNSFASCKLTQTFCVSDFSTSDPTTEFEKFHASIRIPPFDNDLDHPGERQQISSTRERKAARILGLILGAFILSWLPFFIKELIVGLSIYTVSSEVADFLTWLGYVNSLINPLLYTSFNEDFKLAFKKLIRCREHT
5-hydroxytryptamine receptor 7, sequence (P34969 whole entry): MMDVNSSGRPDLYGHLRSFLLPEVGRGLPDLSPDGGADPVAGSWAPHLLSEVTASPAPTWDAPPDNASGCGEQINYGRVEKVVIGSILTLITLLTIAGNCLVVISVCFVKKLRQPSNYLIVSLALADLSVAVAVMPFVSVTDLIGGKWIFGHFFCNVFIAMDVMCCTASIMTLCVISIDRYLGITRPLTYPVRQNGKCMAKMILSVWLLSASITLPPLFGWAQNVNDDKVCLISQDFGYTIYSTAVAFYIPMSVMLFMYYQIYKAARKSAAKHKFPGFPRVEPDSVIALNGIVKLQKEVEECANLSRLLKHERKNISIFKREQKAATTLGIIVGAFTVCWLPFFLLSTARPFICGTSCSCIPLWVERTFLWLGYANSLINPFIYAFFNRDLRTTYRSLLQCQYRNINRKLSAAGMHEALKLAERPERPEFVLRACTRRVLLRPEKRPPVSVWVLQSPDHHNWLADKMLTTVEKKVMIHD
5-hydroxytryptamine receptor 2B, sequence (P41595 whole entry): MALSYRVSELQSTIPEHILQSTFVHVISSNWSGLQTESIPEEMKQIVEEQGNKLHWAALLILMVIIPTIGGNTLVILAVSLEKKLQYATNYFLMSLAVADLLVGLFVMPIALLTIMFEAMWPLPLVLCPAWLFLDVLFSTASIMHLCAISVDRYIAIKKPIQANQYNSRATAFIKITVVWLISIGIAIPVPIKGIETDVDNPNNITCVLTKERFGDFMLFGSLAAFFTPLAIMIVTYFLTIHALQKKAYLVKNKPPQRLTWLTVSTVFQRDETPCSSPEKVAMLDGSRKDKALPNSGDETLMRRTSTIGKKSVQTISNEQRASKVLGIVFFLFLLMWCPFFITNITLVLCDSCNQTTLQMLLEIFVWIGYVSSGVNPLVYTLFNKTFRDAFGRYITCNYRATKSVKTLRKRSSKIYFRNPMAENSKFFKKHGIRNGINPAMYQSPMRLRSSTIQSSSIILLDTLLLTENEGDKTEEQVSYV
5-hydroxytryptamine receptor 2A, sequence (P28223 whole entry): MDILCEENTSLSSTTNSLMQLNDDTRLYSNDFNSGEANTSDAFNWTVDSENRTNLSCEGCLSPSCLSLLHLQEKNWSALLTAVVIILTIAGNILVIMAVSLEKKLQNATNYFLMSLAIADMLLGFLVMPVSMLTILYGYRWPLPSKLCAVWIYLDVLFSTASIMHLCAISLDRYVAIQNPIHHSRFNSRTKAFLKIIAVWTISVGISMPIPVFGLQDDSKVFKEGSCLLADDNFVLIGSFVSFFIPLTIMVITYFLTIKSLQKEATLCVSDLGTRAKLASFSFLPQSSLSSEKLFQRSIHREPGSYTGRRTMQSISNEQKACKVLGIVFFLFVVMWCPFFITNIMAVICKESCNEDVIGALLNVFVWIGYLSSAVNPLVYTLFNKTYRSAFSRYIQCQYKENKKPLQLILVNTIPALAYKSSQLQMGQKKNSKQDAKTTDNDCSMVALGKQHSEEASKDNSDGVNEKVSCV

For `CCNCCc1ccc(Cl)c(-c2ccccc2OC)c1.Cl`, the Ki [1] was > 10 µM, the Time (Mus musculus [2]) was 70.8 s and the Ki [3] was 0.52 µM. The Vd [4] was 19.5 L/kg, the Time (Mus musculus [5]) was 107 s and the EC50 [6] was 0.18 µM. For the same compound, the Ki [7] was > 10 µM, the Ki [8] was 0.58 µM and the Tmax [9] was 24 min. For the same compound, the Time (Mus musculus [10]) was 553 s, the Ki [11] was 2.6 µM and the Ki [12] was 0.13 µM. It also gave a Time (Mus musculus [13]) of 166 s, a Cmax [14] of 0.348 µg/mL and an MRT inf [15] of 78 min. The half-life [16] was 30 min, the Ki [17] was 0.052 µM and the activity at 0.25 h, 10 µM (CYP2C9) was > 100%.
